Screens deposited in PubChem BioAssay by Sanford-Burnham Center for Chemical Genomics.
Scp-1 inhibitor: Scp-1 phosphatase inhibitors, primary screen, biochemical, colorimetric, uHTS. Recombinant Scp1, phosphopeptide, malachite green phosphate absorbance. hit rate 0.88% among 340,000. AID 493091, 2011. inhibition, % at 20 µM;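 active = inhibition above about 50% at 20 µM, limit read from the data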;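 also: plate controls were DMSO wells with enzyme for no effect and wells lacking enzyme for full effect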
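Test system: SCP-1 phosphatase catalytic domain, residues 76-261; measured by: colorimetric phosphate reagent with accelerator and stabiliser, absorbance at 630 nm; timing: enzyme reaction 45 min at room temperature, colour 5 min, stabilisation 30 min; also added: Phosphorylated 17-residue peptide substrate; compound dosing: one concentration, 20 µM, with 1.0% DMSO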
NadD inh: inhibitors of S. aureus NadD, primary screen, biochemical, colorimetric, uHTS | purified NadD enzyme, colorimetric absorbance read-out | Nicotinate-nucleotide adenylyltransferase NadD (Staphylococcus aureus N315) | inhibition, % at 20 µM | hit rate 0.78% among 360,000; in the data active = inhibition above about 26%
LMPTP inh: LMPTP phosphatase inhibitors, primary screen, biochemical, fluorescence intensity, uHTS; inhibition, % at 20 µM; hit rate 0.22% among 360,000; recombinant LMPTP-A, OMFP fluorogenic substrate; AID 651560, 2012; Low molecular weight phosphotyrosine protein phosphatase (Homo sapiens), P24666;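 active = compounds that cut the enzyme signal by at least half of the control window in the single-dose screen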;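 also: plate controls were DMSO wells with enzyme plus substrate for no effect and substrate without enzyme for full effect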
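Test system – LMPTP-A enzyme · Amount – LMPTP-A at 0.625 nM final in the reaction · Buffer or medium – Bis-Tris pH 6.0, DTT, detergent · Reagent – OMFP 400 µM · Doses – single 20 µM dose · Schedule – reaction 50 min, room temperature, dark · Detection – fluorescence intensity of OMFP turnover product · Evaluation – percent inhibition versus substrate-only and uninhibited controls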
DNMT1 block: human DNMT1 methyltransferase inhibitors, primary screen, biochemical, molecular beacon, fluorescence, HinP1I cleavage, uHTS; DNA (cytosine-5)-methyltransferase 1 (Homo sapiens), P26358; inhibition (reported as % activation of signal), % at 10 µM; hit rate 0.83% among 360,000; AID 588458, 2011; in the data active = inhibition above about 50%
Target sequence (P26358 504-1616 limits assumed): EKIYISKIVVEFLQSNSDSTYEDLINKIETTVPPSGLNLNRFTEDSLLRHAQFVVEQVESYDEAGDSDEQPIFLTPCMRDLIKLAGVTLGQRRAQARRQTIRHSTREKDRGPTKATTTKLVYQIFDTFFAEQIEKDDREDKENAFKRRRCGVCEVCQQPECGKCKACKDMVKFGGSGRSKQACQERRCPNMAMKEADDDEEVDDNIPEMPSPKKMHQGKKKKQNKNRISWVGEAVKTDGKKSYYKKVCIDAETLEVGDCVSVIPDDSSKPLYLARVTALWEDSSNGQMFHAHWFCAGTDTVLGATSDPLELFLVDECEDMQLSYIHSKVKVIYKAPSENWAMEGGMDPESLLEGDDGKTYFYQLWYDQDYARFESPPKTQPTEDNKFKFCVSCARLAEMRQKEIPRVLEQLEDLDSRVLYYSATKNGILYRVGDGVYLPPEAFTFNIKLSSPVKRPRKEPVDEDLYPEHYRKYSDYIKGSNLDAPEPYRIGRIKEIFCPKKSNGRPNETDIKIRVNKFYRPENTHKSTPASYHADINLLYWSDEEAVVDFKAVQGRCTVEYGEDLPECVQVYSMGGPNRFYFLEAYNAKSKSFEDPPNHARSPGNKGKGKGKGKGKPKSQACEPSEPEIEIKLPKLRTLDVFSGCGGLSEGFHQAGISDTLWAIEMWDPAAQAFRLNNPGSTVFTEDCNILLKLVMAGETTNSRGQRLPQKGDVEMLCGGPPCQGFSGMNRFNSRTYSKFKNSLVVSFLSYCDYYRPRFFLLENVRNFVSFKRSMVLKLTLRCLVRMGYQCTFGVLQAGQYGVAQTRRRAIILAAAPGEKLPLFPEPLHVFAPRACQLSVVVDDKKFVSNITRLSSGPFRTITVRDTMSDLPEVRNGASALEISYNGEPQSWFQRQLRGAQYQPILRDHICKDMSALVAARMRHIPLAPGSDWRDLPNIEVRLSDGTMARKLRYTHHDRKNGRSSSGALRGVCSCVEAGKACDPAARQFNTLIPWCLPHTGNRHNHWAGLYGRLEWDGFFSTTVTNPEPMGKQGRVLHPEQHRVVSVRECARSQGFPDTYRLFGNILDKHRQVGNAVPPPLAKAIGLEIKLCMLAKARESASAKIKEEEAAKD
STEP block: STEP phosphatase inhibitors, primary screen, biochemical, fluorescence intensity, uHTS; recombinant STEP, OMFP fluorogenic substrate; Tyrosine-protein phosphatase non-receptor type 5 (Homo sapiens), P54829; inhibition, % at 20 µM; hit rate 0.25% among 360,000;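 active = inhibition at 20 µM, scaled per plate between control wells, above about 37%, limit read from the data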;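 also: 0% = DMSO with enzyme and substrate and 100% = substrate only without enzyme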
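Assay system: isolated STEP enzyme / Timing: 20 min at room temperature, dark / Doses: 20 µM, 1% DMSO / Technique: fluorescence intensity, excitation 480 nm, emission 540 nm / Reagent: fluorogenic phosphatase substrate OMFP at 25 µM final / Measure: percent inhibition scaled to no-enzyme and uninhibited-enzyme controls, plate-pattern corrected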
SUMO1-SIM PPI: modulators of SUMO1 protein-protein interactions, primary screen, biochemical, uHTS; Small ubiquitin-related modifier 1 (Homo sapiens), P63165; SUMO1 binding to a labelled peptide, TR-FRET, 1 h; inhibition, % at 20 µM; hit rate 0.33% among 360,000; AID 602429, 2012; in the data active = inhibition above about 37%
NadD inh conf: inhibitors of S. aureus NadD, confirmation, biochemical, colorimetric, single concentration; shares compounds with NadD inh; purified S. aureus NadD, colorimetric enzyme assay; inhibition, % at 20 µM; hit rate 13% among 2,000; AID 624309, 2012; in the data active = inhibition mostly above about 42%, no sharp cut-off; inactive = mostly below about 42%
Starred values were filed as active, the others as inactive; / = no result shown. This is a sample that favours compounds with a hit; in the whole collection about 2.4% have one here.

SMILES | Scp-1 inhibitor | NadD inh | LMPTP inh | DNMT1 block | STEP block | SUMO1-SIM PPI | NadD inh conf
Cc1ccc(C2(c3ccc(C)cc3)CC2C(=O)Nc2ccc([N+](=O)[O-])cc2O)cc1 (stereo unspecified) | -20 | 48* | 7 | -18 | 0 | -2 | 43
COc1cc([N+](=O)[O-])cc(/C=N/NC(=O)c2ccc(C)nc2)c1O | 7 | -1 | 3 | 4 | 4 | -26 | /
COc1ccc(-c2nc3ccccc3c(=O)n2CCOc2ccccc2C)cc1 | 7 | 3 | 1 | 4 | 1 | -2 | /
N#C/C(=C\Nc1ccc2cn[nH]c2c1)c1nc(-c2ccc(Cl)cc2)cs1 | -7 | 40* | 3 | 16 | -1 | 5 | 3
C#CCOCCOCCOCCNc1nc(N2CCN(C(=O)CCCCCCCCCCNC(=O)[C@@H](CCSC)n3cc(CCO)nn3)CC2)nc(N2CCN(C(=O)CCCCCCCCCCNC(=O)[C@H]([C@@H](C)CC)n3cc(CCCCCN)nn3)CC2)n1 | 32 | / | / | / | / | / | /
O=C1NC[C@H](Cc2ccccc2)N(C[C@@H]2CCCN2C[C@H](Cc2ccc(O)cc2)N2C[C@H](Cc3ccccc3)N(CC3CCCCCC3)C(=O)C2=O)C1=O | / | 39* | 8 | / | / | 2 | 48*
CSc1ccc(C(=S)N2CCCCCC2)cc1 | 1 | 3 | 1 | -4 | 6 | 2 | /
CCOC(=O)Cc1csc(NC(=O)c2sc3nc4c(C)cc(C)cc4cc3c2N)n1 | 0 | 40* | 0 | -23 | -1 | 10 | 2
COc1cc(C2C(C#N)=C(N)Oc3c2ccc2ccccc32)ccc1OCC(=O)Nc1ccc(C)cc1 (stereo unspecified) | -8 | 40* | 1 | -10 | 1 | -9 | 37
Cc1nc(/N=C\N(C)C)sc1C(=O)Nc1ccccc1 | 1 | 1 | -1 | 5 | 1 | -2 | /
Cc1ccc(-c2cc(-c3ccccc3Cl)c(C#N)c(N)n2)o1 | -2 | 68* | 3 | -16 | -3 | -6 | 57*
O=C1N/C(=N\N=C\c2ccc3ncccc3c2)SC1Cc1ccc(SC(F)F)cc1 (stereo unspecified) | 4 | 33* | 1 | 2 | 2 | 2 | 10
O=C1c2ccccc2-c2c1cccc2C(=O)N1CCOCC1 | -2 | 11 | -1 | 3 | -1 | -14 | /
O=C(COC(=O)c1ccccc1)Nc1ccc2[nH]c(=O)[nH]c2c1 | -3 | -3 | -1 | 0 | -3 | 4 | /
Cc1ccc(NC(=O)CN(C)Cc2nc3c(Br)cc(Br)cc3c(=O)[nH]2)cc1 | -1 | 29* | 2 | -3 | 0 | -31 | -1
COc1c(C(O)CC(C)C)ccc2c1C(=O)OCc1cc(C)cc(O)c1O2 (stereo unspecified) | 4 | 92* | 1 | 1 | -2 | 6 | -2
O=S(=O)(c1ccc(Br)cc1Cl)N1CCN(CCO)CC1 | -2 | -5 | 0 | 1 | 1 | -1 | /
CC(Oc1ccccc1)C(=O)N1CCC2(CC1)Oc1ccc(F)cc1C(=O)C21CC(c2ccc(Cl)cc2)=NO1 (stereo unspecified) | -6 | 6 | 2 | -2 | 2 | 2 | /
CS(=O)(=O)c1ccc(C(=O)Nc2ccc(N3CCCC3)cc2)c(Cl)c1 | -7 | 7 | 0 | -4 | -4 | -4 | /
Cc1ccc(CNC(=O)c2ccc(N3CCC4(CC3)CC(c3cccc(Br)c3)=NO4)c(NC(=O)c3c(Cl)cccc3Cl)c2)cc1 | -7 | 33* | 0 | 11 | 4 | 0 | -1
O=C1OC2(c3ccccc31)c1ccccc1-c1ccccc12 | -5 | -5 | 2 | -2 | -4 | 6 | /
Cc1ccc(-n2c(SCC(=O)N/N=C/c3c(C)nn(-c4ccccc4)c3C)nc3ccccc3c2=O)cc1 | -8 | 22 | 3 | 6 | 4 | -6 | /
O=C(N[C@@H](Cc1ccccc1)C(=O)OCc1ccccc1)c1nc[nH]c1C(=O)N1CCN(c2ccccc2)CC1 | 1 | 30* | 1 | -16 | 0 | 0 | 16
N#Cc1ccccc1Cn1cc(/C=N/Nc2ccc([N+](=O)[O-])cn2)c2ccccc21 | 3 | 32* | 4 | 0 | -3 | -16 | 5
O=C(NC(=S)N1CCN(c2nc(-c3ccccc3)cs2)CC1)c1cncc(Br)c1 | -3 | 35* | 0 | -1 | 1 | 4 | 23
SMILES | Scp-1 inhibitor | NadD inh | LMPTP inh | DNMT1 block | STEP block | SUMO1-SIM PPI | NadD inh conf
COc1ccc(-c2ccc3[nH]c4c(c3c2)CCN2C[C@@H]([C@H](C)OC(=O)Nc3cc(Cl)cc(Cl)c3)[C@@H](N(C)C(=O)Nc3cc(Cl)cc(Cl)c3)C[C@@H]42)cc1 | / | 38* | 3 | -6 | 2 | 0 | 1
COc1ccc(-c2nnc(SCC(=O)Nc3sc4c(c3C#N)CCCC4)n2-c2ccccc2)cc1 | -8 | 41* | 1 | 45 | 2 | 3 | 5
Cc1nn(-c2ccccc2)c(C)c1/C=C/C(=O)OCC(=O)Nc1ccc(C(N)=O)cc1 | 4 | -2 | 0 | -1 | -2 | 0 | /
Cc1ccc(S(=O)(=O)NCc2nc3ccccc3[nH]2)cc1 | -2 | -8 | -1 | -2 | 2 | -1 | /
Cn1c(-c2c(N)n(CCCc3ccccc3)c3nc4ccccc4nc23)nc2ccccc21 | 7 | 35* | 4 | -11 | -1 | 0 | 10
Nc1ccc(C(CC(=O)O)n2cccc2)cc1 (stereo unspecified) | 13 | 4 | 0 | 15 | 2 | 1 | /
Cc1ccc(NC(=O)[C@H](Cc2ccccc2)NC(=O)[C@@H]2Cc3ccccc3CN2)c(C)c1 | -2 | -4 | -1 | -1 | -3 | 0 | /
CCOc1ccccc1C(=O)OCC(=O)Nc1cccc(S(=O)(=O)NC2=NCCCCC2)c1 | -2 | -3 | -1 | 1 | 0 | -1 | /
FC(F)(F)c1cccc(-c2ccc(/C=N/Nc3nncc(-c4ccccc4)n3)o2)c1 | 10 | 1 | -1 | 40 | 0 | -2 | /
Cc1ccc2[nH]c(=O)c(CN(CCc3ccccc3)C(c3nnnn3Cc3ccco3)C(C)C)cc2c1 (stereo unspecified) | 1 | 54* | 5 | -10 | -2 | -26 | 56*
COc1ccc(S(=O)(=O)/N=C2\C=C(Nc3ccc(O)cc3)C(=O)c3ccccc32)cc1 | -15 | 5 | 9 | 41 | 0 | 19 | /
O=C(Cc1cccc2ccccc12)Nc1ccc(-c2cc3ccccc3oc2=O)cc1 | 20 | 32* | 1 | -9 | 3 | 30 | 14
Cc1nn(CC(=O)Nc2c(C)n(C)n(-c3ccccc3)c2=O)c(C)c1[N+](=O)[O-] | -12 | 2 | -1 | 0 | -4 | -1 | /
